# Pf gametocyte: kills late stage P. falciparum gametocytes | inhibition, % at 10.9 µM | P. falciparum stage V gametocytes, ATP luminescence, 24 h | 0.065% of 150,000 active | AID 743093;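 active = inhibition above the mean plus 3 SD of compounds within the control limits, set per campaign, cut at about 38% in these data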
# APP 5'UTR act: APP 5'UTR luciferase reporter activation; activation, % at 2 µM; 1% of 190,000 active; SH-SY5Y APP 5'UTR luciferase reporter, luminescence; zero percent = DMSO vehicle wells;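 active = activation above a set limit, based on mean plus 3 SD of controls, cut at about 140% in these data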
# NF-kB expr up: NF-kB expression increase, human neuronal cells. NF-kB reporter expression; active compounds read high. fold change at 12.5 µM. 1.6% of 190,000 active; in the data active = fold change above about 3.3
# STAT1 act: increases IFN-gamma driven STAT1 reporter signal. activation (% of control), % at 5.5 µM. 2.6% of 200,000 active. NIH 3T3 STAT1-luciferase reporter, luminescence; 100% = IFN-gamma alone, no compound;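 active = activation above the screen-wide mean activation plus 3 SD, cut at about 130% in these data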
# FLuc stim CS: firefly luciferase counter-screen for stimulation assays; P08659; ATPlite luciferase biochemical, luminescence, 10 min; 0 = ATP-free wells, 1 = DMSO control; activation factor at 10 µM; 200,000 tested, under 10 active;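 active = luciferase activation factor, scaled between plate controls, of at least 2 with compound at 10 µM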
# Target sequence (P08659 whole entry, looked up): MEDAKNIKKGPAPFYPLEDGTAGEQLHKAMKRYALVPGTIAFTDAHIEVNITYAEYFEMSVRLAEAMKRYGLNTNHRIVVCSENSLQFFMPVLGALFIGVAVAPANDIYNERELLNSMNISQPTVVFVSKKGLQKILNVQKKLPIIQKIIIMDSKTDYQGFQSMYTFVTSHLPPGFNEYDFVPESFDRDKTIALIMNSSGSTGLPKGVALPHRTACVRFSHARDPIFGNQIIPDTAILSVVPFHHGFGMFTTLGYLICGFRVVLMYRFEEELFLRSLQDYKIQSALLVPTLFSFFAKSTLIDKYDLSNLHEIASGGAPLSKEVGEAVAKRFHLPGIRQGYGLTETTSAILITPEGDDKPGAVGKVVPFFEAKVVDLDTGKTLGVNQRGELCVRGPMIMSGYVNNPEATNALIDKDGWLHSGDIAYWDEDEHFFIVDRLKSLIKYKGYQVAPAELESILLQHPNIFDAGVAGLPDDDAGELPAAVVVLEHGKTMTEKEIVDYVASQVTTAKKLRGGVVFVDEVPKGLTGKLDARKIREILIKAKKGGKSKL
#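 Material: Luciferase/luciferin reagent mix; Doses: test compounds dosed from 2 mM stocks in 100% DMSO; Schedule: 10 min incubation after luciferase reagent addition, room temperature; Measured by: luminescence from luciferase reaction; Read-out: luminescence gain marking luciferase activators.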
# FLuc inhib CS: counter-screen for luciferase assay inhibitors: firefly luciferase inhibition; 1.5% of 200,000 active; AID 1006; inhibition, % at 10 µM; ATPLite firefly luciferase biochemical luminescence, 10 min;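 active = inhibition above about 50% when tested at 10 µM, limit read from the data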
# A number is an active result; – = inactive; · = not tested or not shown. Rows were chosen to be rich in hits. Some 3.5% of all compounds tested hit in one or more screens of this group.
SMILES,Pf gametocyte,APP 5'UTR act,NF-kB expr up,STAT1 act,FLuc stim CS,FLuc inhib CS
COc1ccc(C(=O)Nc2nc3cc(OC)c(OC)cc3c(=O)[nH]2)cc1,–,–,–,–,–,–
COc1ccc(C(=O)Nn2c(SCC(=O)c3ccccc3)nc3ccccc3c2=O)cc1,–,155,–,–,–,–
CC(C)(C)C(=O)Nc1ccc2oc(-c3cc(F)c(F)cc3Cl)nc2c1,·,–,4.26,141.7,–,–
CC/C(=N\N=C1\SC(C)C(=O)N1Cc1ccco1)c1ccccc1 (centres undefined),–,–,–,–,–,–
CC(C)Oc1cccc(C(=O)Nc2ccc(CN3CCOCC3)cc2)c1,–,–,–,–,–,–
CN(C)CCCNc1ncnc2c1cnn2-c1ccccc1,·,–,–,–,–,–
COC(=O)c1c(NC2=NS(=O)(=O)c3ccccc32)sc2c1CCC(C(C)(C)C)C2 (centres undefined),–,·,·,·,·,·
Cc1ccccc1C(=O)Nc1ccc(N2CCCC2)cc1,·,–,–,131,–,–
COc1cccc2cc(-c3nc(-c4cccs4)cs3)c(=O)oc12,·,–,–,133,–,–
O=C(c1ccccc1)[C@H]1[C@H](c2ccccc2)[C@@]2(N=C(c3ccccc3)OC2=O)C2c3ccccc3C=NN21 (some centres undefined),·,–,–,–,–,–
COc1ccc(CNC(=O)C2CC(c3ccc(OC)cc3)=NO2)cc1 (centres undefined),–,–,–,–,–,–
CC1CCCN(C(=O)Cn2nnc(-c3ccc([N+](=O)[O-])cc3)n2)C1 (centres undefined),–,·,·,·,·,·
COc1ccccc1N=c1oc2cc(O)ccc2cc1C(N)=O,55.6,–,–,–,–,–
Brc1ccc2c(c1)OCCOCCOCCOCCOCCOCCO2,–,–,–,–,–,–
C/C(=N\NC(=O)c1csc(C)c1C)c1ccco1,·,–,3.7,–,–,79
Cc1ccccc1/C(N)=N/OC(=O)/C=C/c1ccccc1,–,–,3.88,–,–,55.7
Cc1cc(C)nc(Sc2nc(C)nc3c2oc2ccccc23)n1,–,–,7.4,–,–,–
CC1CC(C)(C)NC(=S)O1 (centres undefined),–,–,–,–,–,–
O=C(O)c1ccccc1-c1ccccc1C(=O)Nc1ccc2c(c1)CCC2,–,·,·,·,·,·
C/C(=N\N=C\c1ccccc1F)c1nnn(-c2nonc2N)c1C,·,–,–,142.0,–,–
O=C(N/N=C/c1ccccn1)c1ccc(Br)cc1,–,–,–,134,–,82
Fc1ccc2nc(Nc3nc4c(F)cccc4s3)sc2c1,–,–,–,–,–,–
Cc1ccc(NNc2c(C)nc3ccccc3nc2=O)cc1,–,–,–,–,–,–
Cc1csc(NC(=O)c2cncc(Br)c2)n1,·,–,3.3,–,–,50
COc1ccc(Cl)cc1NC(=S)Nc1cccnc1,–,–,–,–,–,–
SMILES,Pf gametocyte,APP 5'UTR act,NF-kB expr up,STAT1 act,FLuc stim CS,FLuc inhib CS
CCOC(=O)c1nn(-c2ccc3c(c2)CCN3C(C)=O)cc1O,–,–,–,–,–,61
C=CCn1c2ccccc2c(=O)c2cc(C#Cc3ccccn3)ccc21,–,·,·,·,·,·
CC1C/C(=N/Nc2nc3ccccc3[nH]2)CC(C)(C)C1 (centres undefined),·,–,–,–,–,–
COC(=O)CCC(=O)N1CCc2cc(S(=O)(=O)N3CCN(c4ccccc4Cl)CC3)ccc21,–,–,–,–,–,–
COc1cccc2cc(-c3nc4ccccc4[nH]3)c(=O)oc12,–,·,·,·,·,·
COc1cc(/C=C(/C(=O)c2cccs2)c2nc3ccccc3[nH]2)cc(OC)c1O,–,–,10,–,–,77
CN(C)S(=O)(=O)c1ccc2nc(NC(=O)c3cccnc3)sc2c1,·,–,–,–,–,55.4
CC(C(=O)Nc1ccccc1C(=O)O)n1c(C(F)(F)F)nc2ccccc21 (centres undefined),–,–,–,–,–,–
O=C1CCCCC1Sc1nnc(Nc2ccccc2)s1 (centres undefined),·,–,–,144,–,–
Cc1cccc(N=c2oc3cc(O)ccc3cc2C(N)=O)c1,–,–,–,130.1,–,–
CCOc1cc(/C=N/Nc2cccc(C(=O)O)c2)ccc1OC(=O)c1ccccc1,–,–,12.1,–,–,–
COc1ccc(O)c(/C=C(\C#N)C(=O)Nc2cccnc2)c1,–,–,–,–,–,63
Cc1c(C(=O)N/N=C/c2cccs2)nc2ccccn12,–,–,–,–,–,–
Cc1nn(C(=O)c2ccc3c(c2)OCO3)c(N)c1-c1ccccc1,·,–,–,–,–,80
CCN(CC)c1ccc(NC(=O)c2ccc(Br)o2)cc1,–,178,7,133,–,53
O=C(/C=C/c1ccc2c(c1)OCCCO2)c1ccccc1O,–,216,3.6,–,–,77
O=C(CCN1C(=O)c2ccccc2C1=O)N1CCN(C2c3ccccc3-c3ccccc32)CC1,·,–,–,–,–,–
Cc1cccn2cc(-c3c[nH]c4ccccc34)nc12,–,–,–,134.0,–,–
COc1ccc(/C=C(\C#N)C(=O)Nc2cccnc2)cc1,–,–,–,–,–,–
O=C(O)C1CCCN1c1ncccc1[N+](=O)[O-] (centres undefined),–,–,–,–,–,–
COc1cc(/C=N/Nc2nc(=O)[nH]nc2C)ccc1O,–,·,·,·,·,·
CCCCc1c(O)c2cccc3c2n(c1=O)CCC3,–,·,·,·,·,·
Cc1cc(C(=O)Nc2ccc3c(c2)OCCO3)c(C)o1,·,–,4.63,130.3,–,54.5
Cc1cccc(/C=N/N2CCN(c3ccccc3)CC2)c1,·,–,–,–,–,–
O=C(CSc1nnc(C2CC2)n1Cc1ccco1)NCC(F)(F)F,·,–,–,–,–,–
SMILES,Pf gametocyte,APP 5'UTR act,NF-kB expr up,STAT1 act,FLuc stim CS,FLuc inhib CS
COc1ccc(Nc2nc3ccccc3n2C)cc1,–,·,·,·,·,·
CCN1CCN(Cc2ccc(NC(=O)Nc3ccccc3)cc2)CC1,·,–,–,–,–,64.2
O=C(Nc1ccc(-c2nc3cc(Cl)ccc3o2)cc1)C1CCCO1 (centres undefined),–,–,–,149.5,–,–
COC(=O)c1cccc(-c2ccc(/C=N/N3C(=O)C4C5C=CC(C6CC56)C4C3=O)o2)c1 (centres undefined),–,–,·,–,–,–
O=C(Nc1ccc(-c2nc3ccccc3o2)cc1)C1CCCO1 (centres undefined),–,233.1,4.24,140.0,–,78.0
COc1ccccc1C(=O)NNC(=O)c1ccc(C)cc1,–,·,·,·,·,·
COC(=O)N/N=C/c1ccc(Oc2ccccc2)cc1,–,–,–,–,–,–
COc1ccc2nc(SCC(=O)N3CC(=O)Nc4ccccc43)c(C#N)cc2c1,–,–,–,–,–,–
COc1c(C)cccc1C(=O)Nc1ccc(CN2CCOCC2)cc1,–,–,–,130,–,–
c1ccc(-c2ccc(-c3nc(-c4ccncc4)no3)cc2)cc1,·,177,6.8,136,–,–
Cc1ccccc1C(=O)Nc1ccc(Br)cn1,·,–,3.82,133.8,–,–
Cc1ccc(CS(=O)(=O)Cc2ccc(C(=O)NCc3ccccn3)o2)cc1,·,–,–,–,–,–
